This is a sample that favours compounds with a hit; in the whole collection about 2.3% have one here.
TRPC6 act: activates the mouse TRPC6 cation channel | Q61143 | HEK293-TRPC6 membrane potential dye fluorescence; stronger effect = higher value | B-score at 10 µM | hit rate 0.13% among 310,000;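 active means B-score of the integrated fluorescence ratio above library mean plus 3 SD, and starting fluorescence ratio within library mean plus 5 SD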;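 further: higher score means more depolarization so channel activation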
Target sequence (Q61143 whole entry, looked up): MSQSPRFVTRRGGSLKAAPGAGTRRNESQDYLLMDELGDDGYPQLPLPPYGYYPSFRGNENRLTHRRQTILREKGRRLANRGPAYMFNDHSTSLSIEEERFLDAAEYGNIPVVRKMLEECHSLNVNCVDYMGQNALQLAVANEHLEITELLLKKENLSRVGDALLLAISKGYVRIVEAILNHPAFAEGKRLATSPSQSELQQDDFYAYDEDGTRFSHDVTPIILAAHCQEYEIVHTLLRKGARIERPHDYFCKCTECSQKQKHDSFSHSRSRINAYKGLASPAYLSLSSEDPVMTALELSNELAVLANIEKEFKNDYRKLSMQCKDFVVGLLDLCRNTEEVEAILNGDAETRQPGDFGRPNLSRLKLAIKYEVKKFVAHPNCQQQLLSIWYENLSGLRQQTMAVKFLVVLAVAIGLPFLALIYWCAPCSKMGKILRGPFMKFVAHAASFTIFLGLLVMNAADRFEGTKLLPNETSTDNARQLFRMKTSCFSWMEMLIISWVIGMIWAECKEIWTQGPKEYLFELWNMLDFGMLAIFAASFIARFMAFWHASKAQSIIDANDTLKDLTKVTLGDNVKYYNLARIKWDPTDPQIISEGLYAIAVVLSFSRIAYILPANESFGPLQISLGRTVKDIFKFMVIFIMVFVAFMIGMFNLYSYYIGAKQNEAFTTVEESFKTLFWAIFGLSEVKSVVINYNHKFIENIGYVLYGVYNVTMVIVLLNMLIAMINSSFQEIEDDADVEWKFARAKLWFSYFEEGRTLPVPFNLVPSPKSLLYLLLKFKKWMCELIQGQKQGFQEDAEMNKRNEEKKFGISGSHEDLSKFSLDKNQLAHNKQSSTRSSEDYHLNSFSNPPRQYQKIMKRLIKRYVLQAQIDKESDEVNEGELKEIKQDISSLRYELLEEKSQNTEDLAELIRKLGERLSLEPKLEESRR
TRPC6 inhibitor: inhibitors of mouse TRPC6 channel. HEK293-TRPC6, membrane potential dye, ACh-evoked depolarization; stronger effect = lower value. B-score at 10 µM. hit rate 1.1% among 310,000;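 active means B-score under library mean minus 3 SD, initial fluorescence not abnormally high, positive integrated signal ratio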;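 further: B-score derived from integrated fluorescence ratio over the kinetic read; more negative B-score means stronger inhibition of depolarization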
TRPC4 inh: blocks the mouse TRPC4 cation channel | hit rate 0.39% among 300,000 | AID 2247 | HEK293 TRPC4beta/mu-opioid, DAMGO-evoked Fluo4 calcium flux; stronger effect = lower value | B-score at 10 µM;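 active means B-score over 3 SD under the library average, no early fluorescence shift, positive overall ratio signal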
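Test system – stable TRPC4beta/mu-opioid receptor HEK293 cells · Probe or stimulus – DAMGO, a submaximal dose followed by a maximal one · Dosing – one concentration per compound · Signal – Fluo4 calcium fluorescence by kinetic imaging, 5 s 1 Hz baseline · Evaluation – per-well B score of integrated baseline-normalized Fluo4 ratio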
TRPC4 PAM: TRPC4 (mouse) allosteric potentiation | AID 2227 | B-score at 10 µM | HEK293 TRPC4beta/mu-opioid, DAMGO EC20, Fluo-4 Ca2+ flux; stronger effect = higher value | Q9QUQ5 | hit rate 0.42% among 310,000;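 active means B-score of calcium response area above 5 SD of library B-scores, with initial fluorescence ratio within 5 SD of library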;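 further: B-score of integrated fluorescence ratio over time as area under calcium response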
TRPC4 act: TRPC4 (mouse) channel activation | hit rate 0.49% among 310,000 | HEK293 TRPC4beta/mu-opioid, Fluo4 calcium fluorescence; stronger effect = higher value | B-score at 10 µM | Q9QUQ5;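 active means B-score above 5 SD of library B-scores, and initial fluorescence ratio not above library mean plus 5 SD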;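 further: positive B-score marks a calcium rise read as TRPC4 activation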
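Assay system: HEK293 cells stably co-expressing mouse TRPC4beta and mu-opioid receptor / Timing: Fluo4 dye loading 45 min at room temperature, 110 s recording / Signal: Fluo4 calcium-sensitive dye fluorescence, kinetic, 1 Hz baseline / Read-out: integrated baseline-normalised fluorescence ratio, converted to per-well B score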
FID counter: fluorescent intercalator displacement, NS3 helicase counter-screen; inhibition, % at 7.9 µM; hit rate 0.17% among 290,000; DNA fluorescent intercalator displacement, fluorescence; in the data active means inhibition above about 37%;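 further: 0% = vehicle and 100% = reference compound; higher means more ethidium bromide displaced from hairpin DNA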
* = called active by the depositor.

How did COc1cc(OC)cc(C(=O)NC(=S)NNC(=O)[C@H]2C[C@@H]2c2ccccc2)c1 do in these assays?
TRPC6 act: inactive; TRPC6 inhibitor: inactive; TRPC4 inh: inactive; TRPC4 PAM: inactive; TRPC4 act: 192*; FID counter: -5

What do the screens show for `O=S(=O)(c1ccc(Cl)cc1)N1CCN2CCCC2C1` (configuration not stated)?
TRPC6 act: inactive; TRPC6 inhibitor: inactive; TRPC4 inh: inactive; TRPC4 PAM: 34*; TRPC4 act: 98*; FID counter: -6

Results for Cc1ccc(NC(=O)CCS(=O)(=O)c2cccc3nonc23)c(Br)c1 ?
TRPC6 act: inactive; TRPC6 inhibitor: inactive; TRPC4 inh: inactive; TRPC4 PAM: inactive; TRPC4 act: inactive; FID counter: -13

How did CN(CCc1ccccn1)C(=O)Nc1ccc(F)cc1 do in these assays?
TRPC6 act: inactive; TRPC6 inhibitor: inactive; TRPC4 inh: inactive; TRPC4 PAM: inactive; TRPC4 act: 63*; FID counter: 7

Results for CC(C)c1cccc(OCCCCN(C)C)c1 ?
TRPC6 act: inactive; TRPC6 inhibitor: inactive; TRPC4 inh: inactive; TRPC4 PAM: 17*; TRPC4 act: inactive; FID counter: 10

Results for CCC(C)N(C)Cc1cccc(C2(O)CCN(S(=O)(=O)c3ccc(F)c(C)c3)CC2)c1 (configuration not stated) ?
TRPC6 act: inactive; TRPC6 inhibitor: inactive; TRPC4 inh: inactive; TRPC4 PAM: inactive; TRPC4 act: inactive; FID counter: 38*

Results for COc1ccc(CN2CCc3ccccc3C2)cc1Br ?
TRPC6 act: inactive; TRPC6 inhibitor: inactive; TRPC4 inh: inactive; TRPC4 PAM: inactive; TRPC4 act: inactive; FID counter: 5

How did CN(C)CC(CCC(CN(C)C)C(O)(c1ccccc1)c1ccccc1)C(O)(c1ccccc1)c1ccccc1 (configuration not stated) do in these assays?
TRPC6 act: inactive; TRPC6 inhibitor: inactive; TRPC4 inh: -8*; TRPC4 PAM: inactive; TRPC4 act: inactive; FID counter: 36

Results for COc1ccc(/C=C/C(=O)c2ccc3c(c2)OCO3)c(OC)c1 ?
TRPC6 act: inactive; TRPC6 inhibitor: inactive; TRPC4 inh: inactive; TRPC4 PAM: inactive; TRPC4 act: inactive; FID counter: -10

How did COc1cc(OC)cc(C(=O)NC(=S)NNC(=O)Cc2cccs2)c1 do in these assays?
TRPC6 act: inactive; TRPC6 inhibitor: inactive; TRPC4 inh: inactive; TRPC4 PAM: inactive; TRPC4 act: 147*; FID counter: -2

Results for N#Cc1ccc(COC(=O)c2ccc3c(c2)OCO3)cc1 ?
TRPC6 act: inactive; TRPC6 inhibitor: inactive; TRPC4 inh: inactive; TRPC4 PAM: inactive; TRPC4 act: inactive; FID counter: -15

Results for COc1ccc(C(=O)NNC(=S)NC(=O)c2ccco2)cc1 ?
TRPC6 act: inactive; TRPC6 inhibitor: inactive; TRPC4 inh: inactive; TRPC4 PAM: inactive; TRPC4 act: 50*; FID counter: -2

What do the screens show for `Cc1cc(C)c(C#N)c(SCC(O)COc2ccc(Br)cc2)n1` (configuration not stated)?
TRPC6 act: inactive; TRPC6 inhibitor: inactive; TRPC4 inh: inactive; TRPC4 PAM: inactive; TRPC4 act: inactive; FID counter: -25

Results for CN1C(=O)Cc2cc(S(=O)(=O)Nc3ccc(Cl)cc3)ccc21 ?
TRPC6 act: inactive; TRPC6 inhibitor: inactive; TRPC4 inh: inactive; TRPC4 PAM: inactive; TRPC4 act: inactive; FID counter: -5

How did N#Cc1ccc(COc2cccc3cccnc23)cc1 do in these assays?
TRPC6 act: inactive; TRPC6 inhibitor: inactive; TRPC4 inh: inactive; TRPC4 PAM: inactive; TRPC4 act: inactive; FID counter: -18

Results for CCCCn1c(N)c(N(CCOC)C(=O)c2oc3ccc(OCC)cc3c2C)c(=O)[nH]c1=O ?
TRPC6 act: inactive; TRPC6 inhibitor: inactive; TRPC4 inh: inactive; TRPC4 PAM: inactive; TRPC4 act: inactive

How did Cc1cc(C)c(NC(=S)N2CCN(c3ccc([N+](=O)[O-])cn3)CC2)cc1C do in these assays?
TRPC6 act: inactive; TRPC6 inhibitor: inactive; TRPC4 inh: inactive; TRPC4 PAM: inactive; TRPC4 act: inactive; FID counter: -6

How did Cc1ccc2nc(C)cc(Nc3ccc([N+](=O)[O-])cc3)c2c1 do in these assays?
TRPC6 act: inactive; TRPC6 inhibitor: inactive; TRPC4 inh: inactive; TRPC4 PAM: inactive; TRPC4 act: inactive; FID counter: 15

How did O=C(Nc1nnc2n1CCS2)c1ccc(Br)o1 do in these assays?
TRPC6 act: inactive; TRPC6 inhibitor: inactive; TRPC4 inh: inactive; TRPC4 PAM: 68*; TRPC4 act: inactive; FID counter: 0

How did CCOC(=O)C1=C(C)NC(=O)CC1c1cc2c(cc1[N+](=O)[O-])OCO2 (configuration not stated) do in these assays?
TRPC6 act: inactive; TRPC6 inhibitor: inactive; TRPC4 inh: -7*; TRPC4 PAM: inactive; TRPC4 act: inactive; FID counter: 0

How did COc1ccccc1N1CCN(CC(C)N(C(=O)C2CCCCC2)c2ccccn2)CC1 (configuration not stated) do in these assays?
TRPC6 act: inactive; TRPC6 inhibitor: inactive; TRPC4 inh: -6*; TRPC4 PAM: inactive; TRPC4 act: inactive; FID counter: -5

What do the screens show for `O=C(c1ccc(COc2ccccc2Br)cc1)N1CCCCC1`?
TRPC6 act: inactive; TRPC6 inhibitor: inactive; TRPC4 inh: inactive; TRPC4 PAM: 10*; TRPC4 act: inactive; FID counter: -40

What do the screens show for `CCCCOc1ccc(C(=O)O)cc1`?
TRPC6 act: inactive; TRPC6 inhibitor: inactive; TRPC4 inh: inactive; TRPC4 PAM: inactive; TRPC4 act: inactive; FID counter: -2

Results for OC1(c2ccc(F)cc2)CCN(Cc2ccccc2)C1 (configuration not stated) ?
TRPC6 act: inactive; TRPC6 inhibitor: inactive; TRPC4 inh: -6*; TRPC4 PAM: inactive; TRPC4 act: inactive; FID counter: 12

What do the screens show for `O=C(CS(=O)(=O)c1ccccc1Cl)N1CCOCC1`?
TRPC6 act: inactive; TRPC6 inhibitor: inactive; TRPC4 inh: inactive; TRPC4 PAM: inactive; TRPC4 act: inactive; FID counter: -2

Screening results from PubChem.
